What was measured:
Mus musculus [1] = experiment: Antitumor activity in BDF1 male mice bearing L1210 Leukemia at a dose of 42 ug/kg; survivors for 30 days was reported; assay type: functional
Summary of the method: (§1)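 Male BDF1 mice, 4-6 weeks old, 6 per group, were given 10⁵ L1210 cells ip on day 0. Drug in DMF was diluted in 30% DMSO/0.5% glucose and given ip on days 1, 5 and 9. %ILS = (T/C − 1) × 100 on median survival of dying animals only; 30-day survivors noted separately. Group weight change was taken from day 0 to the lowest-weight day.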

SK-MEL-2 = experiment: Cytotoxicity against NCI tumor panel,SK-MEL2 melanoma cancer cell line; assay type: functional, cell-based; settings: Homo sapiens
Summary of the method: (§2)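 Performed by NCI with the sulforhodamine B (SRB) method on its human tumour cell panel, using a 48-h drug incubation.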

HCT-15 = experiment: Cytotoxicity against NCI tumor panel, HCT-15 colon cancer cell line; assay type: functional, cell-based; settings: Homo sapiens
Summary of the method: (§3)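 NCI cell-line panel screen run by the National Cancer Institute; sulforhodamine B (SRB) readout after 48-h drug incubation.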

KM12 = experiment: Cytotoxicity against NCI tumor panel, KM12 colon cancer cell line; assay type: functional, cell-based; settings: Homo sapiens; summary of the method: as §2
Mus musculus [2] = species: Mus musculus; experiment: Mean body weight change
786-0 = experiment: Cytotoxicity against NCI tumor panel, 786-0 renal cancer cell line; assay type: functional, cell-based; settings: Homo sapiens; summary of the method: as §3
DU-145 = experiment: Cytotoxicity against NCI tumor panel, DU145 prostate cancer cell line; assay type: functional, cell-based; settings: Homo sapiens; summary of the method: as §3
BT-549 = experiment: Cytotoxicity against NCI tumor panel, BT-549 breast cancer cell line; assay type: functional, cell-based; settings: Homo sapiens; summary of the method: as §3
Mus musculus [3] = species: Mus musculus; experiment: Body weight change between days 0 and the day when the animal weight was the lowest; assay type: functional; summary of the method: as §1
SNB-19 = experiment: Cytotoxicity against NCI tumor panel, SNB-19 CNS cancer cell line; assay type: functional, cell-based; settings: Homo sapiens; summary of the method: as §2
Mus musculus [4] = species: Mus musculus; experiment: Antitumor activity in mice bearing B16BL6 melanoma; survivors for 90 days was reported
SNB-75 = experiment: Cytotoxicity against NCI tumor panel, SNB-75 CNS cancer cell line; assay type: functional, cell-based; settings: Homo sapiens; summary of the method: as §2
Mus musculus [5] = experiment: Antitumor activity in BDF1 male mice bearing L1210 Leukemia at a dose of 25 ug/kg; survivors for 30 days was reported; assay type: functional; summary of the method: as §1
SF-295 = experiment: Cytotoxicity against NCI tumor panel, SF-295 CNS cancer cell line; assay type: functional, cell-based; settings: Homo sapiens; summary of the method: as §2
A498 = experiment: Cytotoxicity against NCI tumor panel, A-498 renal cancer cell line; assay type: functional, cell-based; settings: Homo sapiens; summary of the method: as §3
HCC 2998 = experiment: Cytotoxicity against NCI tumor panel, HCC_2998 colon cancer cell line; assay type: functional, cell-based; settings: Homo sapiens; summary of the method: as §3
HOP-62 = experiment: Cytotoxicity against NCI tumor panel, HOP-62 non small-cell lung cancer cell line; assay type: functional, cell-based; settings: Homo sapiens; summary of the method: as §3
HCT-116 = experiment: Cytotoxicity against NCI tumor panel, HCT116 colon cancer cell line; assay type: functional, cell-based; settings: Homo sapiens; summary of the method: as §3
HT-29 = experiment: Cytotoxicity against NCI tumor panel, HT-29 colon cancer cell line; assay type: functional, cell-based; settings: Homo sapiens; summary of the method: as §2
COLO 205 = experiment: Cytotoxicity against NCI tumor panel, COLO 205 colon cancer cell line; assay type: functional, cell-based; settings: Homo sapiens; summary of the method: as §3
Mus musculus [6] = experiment: Antitumor activity in BDF1 male mice bearing L1210 Leukemia at a dose of 70 ug/kg; assay type: functional; summary of the method: as §1
EKVX = experiment: Cytotoxicity against NCI tumor panel, EKVX non small-cell lung cancer cell line; assay type: functional, cell-based; settings: Homo sapiens; summary of the method: as §3
SK-MEL-5 = experiment: Cytotoxicity against NCI tumor panel, SKMEL-5 melanoma cancer cell line; assay type: functional, cell-based; settings: Homo sapiens; summary of the method: as §2
SF-539 = experiment: Cytotoxicity against NCI tumor panel, SF-539 CNS cancer cell line; assay type: functional, cell-based; settings: Homo sapiens; summary of the method: as §2
MDA-MB-231 = experiment: Cytotoxicity against NCI tumor panel, MDA-MB-231/ATCC breast cancer cell line; assay type: functional, cell-based; settings: Homo sapiens; summary of the method: as §2
NCI/ADR-RES = experiment: Cytotoxicity against NCI tumor panel, NCI/ADR-RES breast cancer cell line; assay type: functional, cell-based; settings: Homo sapiens; summary of the method: as §2
NCI-H460 = experiment: Cytotoxicity against NCI tumor panel, NCI-H460 non small-cell lung cancer cell line; assay type: functional, cell-based; settings: Homo sapiens; summary of the method: as §2
ACHN = experiment: Cytotoxicity against NCI tumor panel, ACHN renal cancer cell line; assay type: functional, cell-based; settings: Homo sapiens; summary of the method: as §3

With `CC(=O)Nc1ccc2[nH]c(C(=O)Nc3ccc4[nH]c(C(=O)N5CC(CCl)c6c5cc(O)c5ccccc65)cc4c3)cc2c1` (stereo not drawn) the No. of survivors (Mus musculus [1]) was 0, the IC50 (SK-MEL-2) was 2.11 nM and the IC50 (HCT-15) was > 10 nM. It also gave an IC50 (KM12) of 1.78 nM, a Weight (Mus musculus [2]) of 16% and an IC50 (786-0) of 1.66 nM. For the same compound, the IC50 (DU-145) was 0.982 nM, the IC50 (BT-549) was 3.29 nM and the Weight (Mus musculus [3]) was 23%. The IC50 (SNB-19) was 2.59 nM, the No. of survivors (Mus musculus [4]) was 0 and the IC50 (SNB-75) was 0.513 nM. For the same compound, the No. of survivors (Mus musculus [5]) was 0, the IC50 (SF-295) was 2.64 nM and the IC50 (A498) was 3.95 nM. It also gave an IC50 (HCC 2998) of 4.03 nM, an IC50 (HOP-62) of 1.25 nM and an IC50 (HCT-116) of 0.495 nM. The IC50 (HT-29) was 1.34 nM, the IC50 (COLO 205) was 2.99 nM and the No. of survivors (Mus musculus [6]) was 1. It also gave an IC50 (EKVX) of 2.39 nM, an IC50 (SK-MEL-5) of 1.11 nM and an IC50 (SF-539) of 1.24 nM. It also gave an IC50 (MDA-MB-231) of 5.97 nM, an IC50 (NCI/ADR-RES) of 8.56 nM and an IC50 (NCI-H460) of 1.48 nM. It also gave an IC50 (ACHN) of 1.28 nM.

— ChEMBL document CHEMBL1133719, “Synthesis and preliminary biological evaluations of CC-1065 analogues: effects of different linkers and terminal amides on biological activity” (J Med Chem, 2000)
